# Source: ChEMBL document CHEMBL1130421, “A facile, alternative synthesis of 4'-thioarabinonucleosides and their biological activities” (J Med Chem, 1997)
# Tests used:
# Human alphaherpesvirus 3 = assay: Antiviral activity against varicella zoster virus (VZV) Oka strain in HEL ([…]) cells.; format: functional; conditions: Human alphaherpesvirus 3, HEL; read-out: ED50 (the source's name)
# Human alphaherpesvirus 2 = assay: Antiviral activity against herpes simplex virus-2 (HSV-2) Ms strain in HEL ([…]) cells.; format: functional; conditions: Human alphaherpesvirus 2, HEL; read-out: ED50 (the source's name)
# Procedure, shortened: (§1)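 Plaque reduction assay in HEL cells. Strains: HSV-1 VR-3, HSV-2 MS, HCMV AD 169. Run as described earlier.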
# Human betaherpesvirus 5 = assay: Antiviral activity against human cytomegalovirus (HCMV) AD 169 strain HEL ([…]) cells.; format: functional; conditions: Human betaherpesvirus 5, HEL; read-out: ED50 (the source's name); procedure, shortened: as §1
# Human alphaherpesvirus 1 = assay: Antiviral activity against herpes simplex virus-1 VR-3 strain in HEL ([…]) cells.; format: functional; conditions: Human alphaherpesvirus 1, HEL; read-out: ED50 (the source's name); procedure, shortened: as §1
# CCRF-HSB-2 = assay: Antiproliferative effects on CCRF-HSB-2 (human leukemia) cells.; format: functional, cell-based
# Procedure, shortened: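 CCRF-HSB-2 cells at 1.1 × 10⁵ cells/mL in RPMI 1640 + 10% FBS. Compound added in medium or PBS as serial 0.5 log₁₀ dilutions. Incubated 3 days at 37 °C, 5% CO₂. MTT then added for another 4 h; formazan solubilized in acidic DMF/SDS. A570 read against 690 nm reference. IC50 read graphically from dose-inhibition curve.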
Compound,EC50 (Human alphaherpesvirus 3) [µg/mL],EC50 (Human alphaherpesvirus 2) [µg/mL],EC50 (Human betaherpesvirus 5) [µg/mL],EC50 (Human alphaherpesvirus 1) [µg/mL],IC50 (CCRF-HSB-2) [µg/mL]
CCc1cn([C@H]2S[C@H](CO)[C@@H](O)[C@@H]2O)c(=O)[nH]c1=O,> 50,> 100,> 50,> 100,> 100
O=c1[nH]c(=O)n([C@H]2S[C@H](CO)[C@@H](O)[C@@H]2O)cc1/C=C/Cl,> 50,> 100,> 50,> 100,> 100
Nc1nc(N)c2ncn([C@H]3S[C@H](CO)[C@@H](O)[C@@H]3O)c2n1,> 50,> 100,> 50,> 100,> 100
Cc1cn([C@@H]2S[C@H](CO)[C@@H](O)[C@@H]2O)c(=O)[nH]c1=O,6.6,4.6,44,0.77,> 100
Nc1nc(O)c2ncn([C@@H]3S[C@H](CO)[C@@H](O)[C@@H]3O)c2n1,0.11,0.59,0.01,0.49,0.29
Nc1ncnc2c1ncn2[C@H]1S[C@H](CO)[C@@H](O)[C@@H]1O,> 50,> 100,> 50,> 100,> 100
Nc1nc2c(ncn2COC(CO)CO)c(=O)[nH]1 [GANCICLOVIR],0.21,0.039,0.21,0.016,17
CCc1cn([C@@H]2S[C@H](CO)[C@@H](O)[C@@H]2O)c(=O)[nH]c1=O,> 50,6.5,> 50,0.43,> 100
Nc1ncnc2c1ncn2[C@@H]1O[C@H](CO)[C@@H](O)[C@@H]1O [VIDARABINE],1.17,6.6,6.45,17.1,12.9
O=c1[nH]c(=O)n([C@H]2S[C@H](CO)[C@@H](O)[C@@H]2O)cc1/C=C/Br,> 50,> 100,> 50,> 100,> 100
Nc1nc(N)c2ncn([C@@H]3S[C@H](CO)[C@@H](O)[C@@H]3O)c2n1,0.11,0.4,0.022,0.52,0.2
O=c1[nH]c(=O)n([C@@H]2S[C@H](CO)[C@@H](O)[C@@H]2O)cc1/C=C/Cl,> 50,71,> 50,0.97,> 100
O=c1[nH]c(=O)n([C@@H]2S[C@H](CO)[C@@H](O)[C@@H]2O)cc1I,27.1,13.6,> 50,3.5,> 100
O=c1[nH]c(=O)n([C@@H]2O[C@H](CO)[C@@H](O)[C@@H]2O)cc1/C=C/Br [SORIVUDINE],0.0013,62,> 50,0.036,> 100
O=c1[nH]c(=O)n([C@H]2S[C@H](CO)[C@@H](O)[C@@H]2O)cc1I,> 50,> 100,> 50,> 100,> 100
Nc1ccn([C@@H]2O[C@H](CO)[C@@H](O)[C@@H]2O)c(=O)n1 [CYTARABINE],–,–,–,–,0.0086
Nc1ncnc2c1ncn2[C@@H]1S[C@H](CO)[C@@H](O)[C@@H]1O,1.85,13.5,1.36,18.4,14.8
O=c1[nH]c(=O)n([C@@H]2S[C@H](CO)[C@@H](O)[C@@H]2O)cc1/C=C/Br,0.2,58,> 50,0.82,> 100
Cc1cn([C@H]2S[C@H](CO)[C@@H](O)[C@@H]2O)c(=O)[nH]c1=O,> 50,> 100,> 50,> 100,42
Nc1nc2c(ncn2COCCO)c(=O)[nH]1 [ACYCLOVIR],–,0.23,6.9,0.14,> 100
